Structures are written as SMILES. Hit rate of the full screen: of about 1,300 compounds, about 65 (5%) were called active. Only a sample is shown. Entries with a potency or affinity are not part of this list. Unmarked numbers belong to inactive results.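 Rule for the calls: active = growth inhibition reaching a set limit at one or more tested doses; inactive = the rest.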

A short description of this assay: growth inhibition of wild-type E. coli, dose response, BW25113 wild type, OD615 (AID 638). The following applies: at 100 µM (top of the series) unless noted. The method, boiled down: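 Material – E. coli BW25113 wild type · Medium – Kanamycin-supplemented LB broth · Doses – compound dilution series for dose-response · Incubation – 20 h compound exposure, 37 °C · Technique – optical density (absorbance) at 615 nm · Read-out basis – IC50 from 4-parameter logistic, bounds fixed 0–100% · Control set – chloramphenicol at 30 µM final as inhibition control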
Regarding `COc1ccccc1-c1cc(C(=O)NCc2ccc(F)cc2)no1`, the growth inhibition was -0.01%.

As to `O=C(OC1CCCCC1)c1ccc(NC(=O)c2ccco2)cc1`, the growth inhibition is 2.7%.

For `COc1ccccc1N1CCN(Cc2nc(N)nc(Nc3ccc(C)c(Cl)c3)n2)CC1`, the growth inhibition was 8.69%.

Consider `CC1CCC(C(C)C)C(OC(=O)COC(=O)c2ccc(=O)[nH]c2)C1` (stereo not drawn), for which the growth inhibition was 1.53%.

`C=C(C)COc1ccc(-c2n[nH]c(C)c2-c2ccccc2)c(O)c1`: the growth inhibition is 20.5% (active).

`CCCCCOC(=O)c1ccc(NC(=O)c2ccco2)cc1`: the growth inhibition was -0.06%.

`Cc1onc(-c2ccccc2)c1C(=O)Nc1nnc(COc2ccc(Cl)cc2)s1`: the growth inhibition is -9.06%.

For the molecule `c1ccc(N2CCN(c3ncnc4c3oc3ccccc34)CC2)cc1`, the growth inhibition was -9.68%.

On to `COc1ccc(-c2noc(Cc3ccc(Cl)cc3)n2)cc1OC`, for which the growth inhibition is 7.9%.

With `O=c1[nH]c(=O)n(C2CCCCCC2)c(O)c1C=NCc1ccc(F)cc1`, the growth inhibition was -0.14%.

Regarding `O=C(Nc1nnc(-c2ccc(F)cc2)o1)c1ccco1`, the growth inhibition is 1.59%.

Turning to `O=C(CN(Cc1ccc2c(c1)OCO2)C(=O)CSc1nc2ccccc2o1)NC1CCCCC1`, the growth inhibition was -6.97%.

Take `O=C(Nc1nc2ccccc2s1)C1CCCN1S(=O)(=O)c1ccc(Cl)cc1` (stereo not drawn): the growth inhibition is -7.08%.

As to `O=S(=O)(Nc1nc2ccccc2nc1N1CCN(c2ccccn2)CC1)c1ccc(Cl)cc1`, the growth inhibition is -0.89%.

For the molecule `CC1CCCc2sc3nc(NCc4ccco4)n4ncnc4c3c21` (stereo not drawn), the growth inhibition was -3.17%.

For `O/N=C(\c1ccc(Cl)cc1)c1cc2ccccc2o1`, the growth inhibition is 8.62%.

Consider `COc1ccc(-c2cc3nc4c(c(N5CCC6(CC5)OCCO6)n3n2)CCCC4)cc1`, for which the growth inhibition was 0.64%.

Turning to `O=C(C1CC1)N1CCc2cc(S(=O)(=O)NCCC3=CCCCC3)ccc21`, the growth inhibition is 9.41%.

As for `Cc1ccccc1S(=O)(=O)Cc1ccc(C(=O)N2CCN(c3cccc(C)c3C)CC2)o1`, the growth inhibition is 7.63%.

With `CCCCn1c(NC(=O)c2ccccc2)c(C#N)c2nc3ccccc3nc21`, the growth inhibition is -8.7%.

As for `Cc1cccc(C)c1NC(=O)C(c1cccs1)N(Cc1ccco1)C(=O)Cn1nnc2ccccc21` (stereo not drawn), the growth inhibition is -8.04%.

Take `O=C(c1cccc(COc2ccc(Cl)cc2Cl)c1)N1CCN(c2ccccn2)CC1`: the growth inhibition is -14.7%.

As to `Cc1cccc(N2C(N)=C(C#N)C(C#N)(C#N)C2c2ccccc2)c1` (stereo not drawn), the growth inhibition is -0.76%.

With `N#Cc1nc(Cc2cccc3ccccc23)oc1NCc1ccc(F)cc1`, the growth inhibition is 20% (active).

For `O=C(COn1nnc2ccc(C(F)(F)F)cc21)Nc1nnc(-c2ccccc2)o1`, the growth inhibition was -3.92%.

Consider `CCOC(=O)Cc1nnc2c(Nc3ccccc3F)nc3nonc3n12`, for which the growth inhibition was -6.59%.

For `COC(=O)c1ccc(NC(=O)CN2CCN(c3cccc(Cl)c3)CC2)cc1`, the growth inhibition was -2.21%.

Take `CCCc1cc(C(=O)Nc2cccc(Cl)c2)no1`: the growth inhibition is 12.5%.

For the molecule `COc1cccc(N2CC(C(=O)Nc3ccc(C(=O)OC(C)C)cc3)CC2=O)c1` (stereo not drawn), the growth inhibition is 5.31%.

On to `CN1C(=O)C2(OCC(COc3ccc(Cl)cc3)O2)c2ccccc21` (stereo not drawn), for which the growth inhibition was -7.83%.

`Cc1ccc(NC(=O)c2nnn(-c3cc(C)cc(C)c3)c2N)cc1`: the growth inhibition is -3.73%.

Turning to `Cc1ccc(Cn2ccc(NC(=O)c3cc(CC(C)C)on3)n2)cc1`, the growth inhibition is 0.62%.

With `COc1ccc(C2c3sc(=O)[nH]c3SC3C4CCC(C4)C23)cc1` (stereo not drawn), the growth inhibition was 0.8%.

Take `CC(C)(C)C(=O)Cn1c(=N)n(Cc2ccccc2)c2ccccc21`: the growth inhibition was 1.06%.

In the case of `N#C/C(=C\c1cccs1)Sc1nc2ccccc2s1`, the growth inhibition was -8.78%.

With `CC(C)Cn1c(=O)c(C(=O)Nc2cnccn2)c(O)c2ccccc21`, the growth inhibition is 16.1%.

On to `O=C1OC(c2ccc(O)cc2)(c2ccc(O)cc2)c2ccccc21`, for which the growth inhibition was 24.6% (active).

Take `CC(OC(=O)c1ccccc1NCc1ccco1)C(=O)Nc1ncc(Cl)cc1Cl` (stereo not drawn): the growth inhibition is 11.2%.

Regarding `CCc1nc2ccccc2c(=O)n1NC(=O)c1c(O)c2cccc3c2n(c1=O)CCC3`, the growth inhibition is -13.7%.

Take `Cc1cccc(Nc2nc(-c3ccccn3)cs2)n1`: the growth inhibition was 4.37%.

Turning to `Cc1ccc(NC(=O)N2CCC(c3nc4c(nnn4Cc4cccc(Cl)c4)c(=O)[nH]3)CC2)cc1`, the growth inhibition is -0.39%.

Take `COc1cc(-c2nc(Cc3ccccc3Cl)no2)cc(OC)c1OC`: the growth inhibition is 8.5%.

With `CCOC(=O)Cc1c(C)nc2c(-c3cccc(Br)c3)c[nH]n2c1=O`, the growth inhibition was 7.94%.

Consider `CC1CCCCN1S(=O)(=O)c1ccc(C(=O)Nc2nnc(-c3cccs3)o2)cc1` (stereo not drawn), for which the growth inhibition was 2.23%.

`COc1ccccc1OCC(=O)N(Cc1nc(-c2ccccc2)no1)C1CCCCC1`: the growth inhibition was -2.24%.

With `N#Cc1c(NC(=O)c2ccc(Br)o2)n(-c2ccccc2)c2nc3ccccc3nc12`, the growth inhibition was -13.4%.

`Cn1c(=O)c(C(=S)NC(=O)C2CC2)c(N)n(Cc2ccccc2)c1=O`: the growth inhibition is -3.57%.

As for `COc1ccc(OC)c(S(=O)(=O)n2cnc3cc(C)c(C)cc32)c1`, the growth inhibition is -5.06%.

As for `CCc1c(O)nc(SCC(=O)Nc2ccc(C)cc2)n(C2CCCCC2)c1=O`, the growth inhibition was -10.1%.

With `Cc1ccccc1CSc1nc2n(n1)C(c1cccs1)C1=C(CCCC1=O)N2` (stereo not drawn), the growth inhibition was -14.8%.

As for `O=c1c2ccccc2nc(SCc2cn3ccsc3n2)n1-c1ccccc1F`, the growth inhibition was -8.01%.

As for `CCOC(=O)C1CN(c2cc3c(cc2F)c(=O)c(C(=O)O)cn3CC)OC1C(=O)OCC` (stereo not drawn), the growth inhibition is 3.92%.

Take `O=C(Nc1ccc(N2CCN(C(=O)c3ccco3)CC2)c(Cl)c1)c1c(F)c(F)c(F)c(F)c1F`: the growth inhibition was -3.01%.

For `CCOC(=O)c1c(-c2cccs2)csc1NC(=O)CN1CC(C)OC(C)C1` (stereo not drawn), the growth inhibition was -7.6%.

`CC1=C(C#N)c2nc(N)c(C#N)c(C)c2/C1=C\c1ccccc1`: the growth inhibition was -0.01%.

In the case of `N#CC1=C(SCC(=O)c2cc3ccccc3oc2=O)NC(=O)C(C#N)C12CCCC2` (stereo not drawn), the growth inhibition was 14.3%.

Turning to `Cc1cc(N2CCCCC2)nc(SCc2ccc(C#N)cc2)n1`, the growth inhibition is -5.55%.

Turning to `O=C(CSc1nnc2scc(-c3ccccc3)n12)Nc1nsc(-c2ccccc2)n1`, the growth inhibition is -9.04%.

For the molecule `O=c1n(Cc2ccccc2)c2cc(Cl)cnc2n1Cc1ccccc1`, the growth inhibition is 6.2%.

On to `Cn1c(=O)c2c(nc(N3CCCCCC3)n2Cc2cccc3ccccc23)n(C)c1=O`, for which the growth inhibition is -1.26%.

As for `O=C(OC1CCc2ccccc2C1=O)c1ccccc1O` (stereo not drawn), the growth inhibition is 9.44%.

As for `C=C(C)COc1ccc(-c2n[nH]c(C)c2Oc2ccccc2OC)c(O)c1`, the growth inhibition is 0.02%.

Regarding `O=C(Nc1ccccc1N1CCCCC1)c1cccs1`, the growth inhibition is 1.03%.

For the molecule `O=C(Nc1ccc2nc(-c3cccs3)[nH]c2c1)c1ccco1`, the growth inhibition was 15%.

In the case of `Cc1cc(N2CCN(C(c3ccccc3)c3ccccc3)CC2)n2ncnc2n1`, the growth inhibition is 6.9%.

Consider `CCCCCc1cc(O)c2c(C)cc(=O)oc2c1`, for which the growth inhibition is 7.24%.

As to `CCc1nnc(NC(=O)c2cccc(C(=O)Nc3nnc(CC)s3)n2)s1`, the growth inhibition is 9.58%.

For the molecule `O=C(Nc1nnc(-c2ccccc2)o1)c1nc2ccccc2s1`, the growth inhibition is -11.8%.

In the case of `Cn1c(=O)c2c(SCc3cccnc3)nc(CC(C)(C)C)nc2n(C)c1=O`, the growth inhibition was 1.92%.

In the case of `Clc1ccc(C2=Nn3c(nnc3-c3n[nH]c4c3CCC4)SC2)cc1Cl`, the growth inhibition was 1.98%.

Consider `COc1ccc(Cl)cc1N1CCN(CCNC(=O)Nc2ccccc2C)CC1`, for which the growth inhibition is -2.62%.

On to `N#Cc1nc(Cc2cccc3ccccc23)oc1NCCCn1ccnc1`, for which the growth inhibition is 2.47%.

For the molecule `Cn1c(=O)n(CCCOc2ccc(Br)cc2)c2ccccc21`, the growth inhibition was 9.45%.

Turning to `Cc1cccc(NC(=O)c2cc(NC(=O)C3CCCCC3C(=O)O)ccc2N2CCCCC2)c1` (stereo not drawn), the growth inhibition was -4.25%.

With `c1csc(-c2noc(COc3ccc4c(c3)CCCC4)n2)c1`, the growth inhibition is 14.2%.

Take `O=C(NCc1ccco1)c1cc2sccc2n1Cc1ccccc1`: the growth inhibition is -6.37%.

Consider `O=c1c2c(nc3c(-c4cccc5ccccc45)c[nH]n13)CCC2`, for which the growth inhibition is -1.35%.

In the case of `CCOC(=O)C1=C(C)NC(SCC(=O)Nc2cc(C)on2)=C(C#N)C1c1cccs1` (stereo not drawn), the growth inhibition was 3.97%.

As to `Clc1ccc(OCCn2ccnc2)c2ccccc12`, the growth inhibition was 12.7% [at 50 µM].

Regarding `COc1ccccc1N1CCN(C(=O)c2cc(-c3ccc(C)cc3)on2)CC1`, the growth inhibition is -0.92%.

Turning to `CCn1c(SC)nnc1-c1sc2cc(Cl)ccc2c1Cl`, the growth inhibition is 2.34%.

Consider `c1ccc(-c2nc(N3CCCCCC3)c3ccccc3n2)nc1`, for which the growth inhibition was 17.1% [at 50 µM].

On to `CC1=C(C(=O)OCC(C)C)C(c2cc3c(cc2Br)OCO3)NC(=O)N1C` (stereo not drawn), for which the growth inhibition was 12.5%.

In the case of `O=C(Nc1nc2ccccc2n1CCOc1ccc(Cl)cc1)c1ccco1`, the growth inhibition was 3.35%.

On to `CSc1nc2ccc(NS(=O)(=O)c3ccc4c(c3)OCCO4)cc2s1`, for which the growth inhibition is -7.17%.

In the case of `N#CC1=C(N)NC(SCc2ccccc2)=C(C#N)C12CCCCC2`, the growth inhibition is 12.1%.

With `CCCOc1ccc(C2C(C(=O)c3ccc(C)o3)=C(O)C(=O)N2Cc2cccnc2)cc1` (stereo not drawn), the growth inhibition was 6.33%.

Take `CCOC(=O)c1cn(CC)c2cc(N3CCCCC3)c(F)cc2c1=O`: the growth inhibition is -6.06%.

As for `Cc1nn(-c2ccccc2)c(C)c1C(=O)Nc1nnc(-c2ccco2)o1`, the growth inhibition was 9.7%.

Turning to `CCOC(=O)c1cnc(-n2nc(C)cc2C)nc1NC1CCCCC1`, the growth inhibition was -4.22%.

`CCCCOc1ccc(S(=O)(=O)N2CCCCCC2)cc1`: the growth inhibition was 6.59%.

For `CC1=CC(C)(C)N2C(=O)C3(SCC(=O)N3c3ccc(O)cc3)c3cc(C)cc1c32` (stereo not drawn), the growth inhibition is 1.81%.

Consider `O=C(Nc1nnc(-c2cccs2)o1)c1cccc(Oc2ccccc2)c1`, for which the growth inhibition is 12.7%.

Source of the values: PubChem BioAssay AID638 (SRMLSC, 2007).
